# Source: PubChem BioAssay (several laboratories)
# Rows were chosen to be rich in hits. Some 2.8% of all compounds tested hit in one or more screens of this group.
# TNAP inh noacc – TNAP (human) inhibition, acceptor-free conditions | P05186 | purified TNAP, CDP-star luminescence, 30 min | inhibition, % at 20 µM | hit rate 0.26% among 200,000 | AID 1012;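 active = tissue-nonspecific alkaline phosphatase inhibition above about 50% at 20 µM in the single-dose screen, limit read from the data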
# Target sequence (P05186 whole entry, looked up): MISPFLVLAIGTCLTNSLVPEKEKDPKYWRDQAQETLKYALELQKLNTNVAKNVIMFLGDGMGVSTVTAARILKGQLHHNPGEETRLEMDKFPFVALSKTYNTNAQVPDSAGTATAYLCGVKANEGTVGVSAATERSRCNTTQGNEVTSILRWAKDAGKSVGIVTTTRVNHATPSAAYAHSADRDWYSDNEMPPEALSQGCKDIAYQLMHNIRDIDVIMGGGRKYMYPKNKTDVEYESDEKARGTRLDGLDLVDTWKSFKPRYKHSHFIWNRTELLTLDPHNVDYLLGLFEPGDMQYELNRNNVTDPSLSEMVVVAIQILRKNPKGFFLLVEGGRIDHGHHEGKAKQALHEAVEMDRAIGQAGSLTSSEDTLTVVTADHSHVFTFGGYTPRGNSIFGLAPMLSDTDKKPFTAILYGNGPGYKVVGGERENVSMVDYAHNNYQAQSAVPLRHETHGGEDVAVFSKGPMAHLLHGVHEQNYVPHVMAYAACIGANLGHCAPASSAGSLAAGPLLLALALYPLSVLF
# TNAP inh hi DEA – TNAP (human) inhibition, high acceptor. P05186. purified TNAP, CDP-star luminescence, 1 M DEA. inhibition, % at 20 µM. hit rate 0.03% among 200,000. AID 1135;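 active = over 50% inhibition of tissue-nonspecific alkaline phosphatase at 20 µM in the single-dose screen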
# TNAP act hi DEA – increases human TNAP activity under high phosphate acceptor concentration. activation factor at 20 µM. P05186. purified TNAP, CDP-star luminescence, 1 M DEA, 30 min; hits give high values; 0 = EDTA background, 1 = DMSO-only activity. 200,000 tested, under 10 active;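 active = activation factor at least 2 at 20 µM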
#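 Test system – human TNAP · Doses – 20 µM single point · Incubation – 30 min, room temperature · Signal – luminescent substrate turnover signal · Read-out basis – activation factor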
# Yeast life ext – yeast lifespan extension; AID 775; hit rate 0.68% among 130,000; inhibition of the nicotinamide effect, % at 10 µM; S. cerevisiae growth with nicotinamide, OD615; deaD strain in restrictive glucose medium;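 active = inhibition above a set limit, placed 3 SD over the median of all compounds, cut at about 26% in these data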
#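 assay system = DeaD-strain S. cerevisiae | measured by = absorbance at 615 nm | probe or stimulus = nicotinamide 1.5 mM | buffer or medium = CSMM-D glucose medium, restrictive | times = 48 h at 30 °C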
# RAM inhibit – blocks the yeast RAM network | S. cerevisiae dse1pr::URA3 reporter, 5-FOA growth OD615, 2 d; analog-sensitive cbk1-as2 kinase mutant strain | inhibition, % at 50 µM | hit rate 1.8% among 190,000;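 active = inhibition above a set limit, 3 SD over mean compound inhibition, cut at about 8.4% in these data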;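 note: inhibition rescues growth on 5-FOA so higher OD means more RAM inhibition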
# Yeast growth inh – yeast BB579 growth reduction in restrictive medium | inhibition, % at 10 µM | AID 804 | hit rate 0.51% among 140,000 | S. cerevisiae BB579 growth, OD615, 48 h;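 active = inhibition above a set limit, 3 SD over the mean compound inhibition, cut at about 44% in these data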
#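 System: Saccharomyces cerevisiae DeaD strain BB579, replicative lifespan model yeast | Buffer or medium: Restrictive glucose-based CSMM-D medium | Times: 4 h preincubation and 48 h exposure at 30 °C | Detection: OD615 turbidity measurement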
# A number is an active result; n = inactive; x = no result given.
SMILES,TNAP inh noacc,TNAP inh hi DEA,TNAP act hi DEA,Yeast life ext,RAM inhibit,Yeast growth inh
O=c1[nH]c(=O)n(Cc2ccccc2Cl)c(O)c1/C=C1/C=CC=N1,n,n,n,x,n,x
COc1ccc(C)cc1NC1=NC(C)(C)CS1,n,n,n,x,n,x
Oc1ccccc1/C=N/NP(=S)(c1ccccc1)c1ccccc1,n,n,n,x,8.6,x
CN(C)C(=O)Oc1ccc(-c2cn3cc(Cl)ccc3n2)cc1,n,n,n,n,n,n
O=C1NC(=O)N(c2ccccc2)C(=O)/C1=C/c1ccc(Sc2ccccc2)o1,n,n,n,32,n,n
O=C1NC(=O)N(CCC2=CCCCC2)C(=O)/C1=C\c1cccs1,n,n,n,63,n,n
Cc1ccsc1C(=O)C1CCCN(Cc2cnc(N3CCCC3)s2)C1 (stereo not given),n,n,n,x,n,x
CC12CN3CCN(C1)CC(C)(C3)C2=NO,n,n,n,n,n,n
CC(C)(C)C(O)C(Oc1ccc(Cl)cc1)n1cncn1 (stereo not given),n,n,n,n,n,91
Cc1ccccc1-n1c(C)nc2sccc2c1=O,n,n,n,n,n,n
Cc1ccc(/C=C2/C(=O)NC(=O)N(CCc3ccc(F)cc3)C2=O)o1,n,n,n,32,n,n
C[C@]12CC[C@@H](O)C[C@@H]1CC[C@@H]1[C@@H]2CC[C@]2(C)[C@@H](O)CC[C@@H]12,n,n,n,29,n,n
COc1cccc(-n2c(CN3CCN(C)CC3)nc3ccc([N+](=O)[O-])cc3c2=O)c1,n,n,n,n,n,n
NC1=NC(=O)C(c2ccccc2)O1 (stereo not given),n,n,n,x,x,x
Fc1ccc(C2=CCN(C(c3ccc(Cl)cc3)c3nnnn3Cc3ccccc3)CC2)cc1 (stereo not given),n,n,n,n,n,n
CCc1cccc(CC)c1NC(=S)N1CC2CC(C1)c1cccc(=O)n1C2 (stereo not given),n,n,n,n,n,n
Cc1cc(/C=C2\C(=O)NC(=O)N(c3ccc(Br)cc3)C2=O)c(C)n1C,n,n,n,x,11,x
Cc1ccc(N2C(=O)NC(=O)/C(=C\c3cc(C)n(-c4sc5c(c4C#N)CCCC5)c3C)C2=O)cc1,n,n,n,n,n,n
O=C1NC(=S)N(Cc2ccco2)C(=O)/C1=C\c1cccs1,n,n,n,x,n,x
Oc1ccc(/C=N/NP(=S)(c2ccccc2)c2ccccc2)cc1O,77,n,n,n,n,n
O=[N+]([O-])c1ccc(C2C3C(c4ccccc4)=NC4(CCCC4)N32)cc1 (stereo not given),n,n,n,n,n,n
O=P(NCc1ccccc1)(Oc1ccccc1)Oc1ccccc1,n,n,n,27,n,n
CCOC(=O)c1c(-n2c(C)cc(C=C3C(=O)NC(=S)NC3=O)c2C)sc2c1CCCC2,n,n,n,n,11,n
Clc1ccc(COC(Cn2ccnc2)c2ccc(Cl)cc2Cl)c(Cl)c1 (stereo not given),n,n,n,n,n,100
CC(=O)c1ccc2c(c1)C1C(Cl)C(Sc3ccccc3[N+](=O)[O-])CC1C(C(=O)O)N2 (stereo not given),n,n,n,n,11,n
SMILES,TNAP inh noacc,TNAP inh hi DEA,TNAP act hi DEA,Yeast life ext,RAM inhibit,Yeast growth inh
Oc1ccc(/C=N/NP(=S)(c2ccccc2)c2ccccc2)c(O)c1O,n,n,n,n,n,n
COCCCN1CCN(c2nnc3n2-c2sc(Br)cc2C(c2ccccc2Cl)=NC3)CC1,n,n,n,50,n,n
Cc1cc(C=O)c(C)n1C1CC1,n,n,n,x,n,x
NC(=O)CS(=O)C(c1ccccc1)c1ccccc1 (stereo not given),n,n,n,x,x,x
COc1ccc([N+](=O)[O-])cc1N=Cc1c(O)n(CCc2ccccc2)c(=O)n(C(C)C)c1=O,n,n,n,n,11,n
CC(C)N1C(=O)/C(=C/C=C/c2ccco2)C(=O)N(Cc2ccco2)C1=O,n,n,n,n,n,n
CC(=O)NC(Cc1ccc(N(CCCl)CCCl)cc1)C(=O)NCC(=O)NCC(=O)O (stereo not given),n,n,n,x,n,x
CCOC(=O)c1cc(CC)sc1/N=C/c1c(O)[nH]c(=S)[nH]c1=O,n,n,n,n,n,n
S=P(Nn1cnnc1)(c1ccccc1)c1ccccc1,n,n,n,x,n,x
Cc1cc(NC(=O)CCl)on1,n,n,n,x,n,x
Cc1ccc(-c2nc3ccc(Cl)cc3n2OC(=O)N(C)C)cc1,n,n,n,92,n,n
CC12CCC3C(CCC4C/C(=N/O)CCC43C)C1CCC2O (stereo not given),n,n,n,n,n,n
Nc1cc(Cl)c2nonc2c1[N+](=O)[O-],n,n,n,37,n,n
O=C(Nc1ccc(F)cc1F)c1cccnc1Oc1cccc(C(F)(F)F)c1,n,n,n,36,n,n
COc1ccccc1Cn1c(SCC(=O)C(C)(C)C)nc2cc(C(=O)N3CCC4(CC3)OCCO4)ccc2c1=O,n,n,n,x,11,x
CCC1(CC)C(=N)N(C)C(=O)NC1=O,n,n,n,n,n,n
COc1cccc(-n2c(/C=C/c3ccc(O)c(O)c3)nc3ccccc3c2=O)c1,84,n,n,x,n,x
CCN1C(=O)C(=C/C=C/c2ccco2)C(=O)N(CC)C1=S,n,n,n,34,n,n
Brc1ccc2c(c1)C(OC1CN3CCC1CC3)c1ccccc1CS2 (stereo not given),n,n,n,n,n,n
CCCCn1c(NS(=O)(=O)c2ccc(C)cc2)c(C(=O)OCC)c2nc3ccccc3nc21,n,n,n,93,n,n
COc1ccc(C(=O)c2nc3ccccc3n2C(C)C)cc1,n,n,n,x,n,x
O=C(COc1ccccc1)Nc1ccc(Cl)cc1C(=O)c1ccccc1,n,n,n,n,n,n
O=C1NC(=O)N(c2cccc(Cl)c2)C(=O)/C1=C\c1ccc(Sc2nc3ccccc3[nH]2)o1,n,n,n,n,n,n
C=CCN1C(=O)/C(=C/c2cccs2)C(=O)NC1=S,n,n,n,n,n,75
COc1cc(/C=C/[N+](=O)[O-])ccc1O,53,n,n,35,n,n
CCN(CC)c1ccc(/C=C/[N+](=O)[O-])cc1,n,n,n,x,n,x
CCn1nc(-c2cccs2)nc2c(=O)n(C)c(=O)nc1-2,n,n,n,n,n,100
Fc1ccc(Cn2nnnc2C(c2ccc(Cl)cc2)N2CC=C(c3ccc(F)cc3)CC2)cc1 (stereo not given),n,n,n,n,10,n
Cc1ccc(OCC(=O)Nc2ccc(Cl)cc2C(=O)c2ccccc2)cc1,n,n,n,n,9.4,n
C=Cn1ccnc1P(O)(=S)c1nc(C)c(CCOC(C)=O)s1 (stereo not given),n,n,n,x,n,x
